Test [1] has as its target Major prion protein (Homo sapiens) (UniProt P04156). Kind of test: Binding affinity to truncated human PrPC at 40 uM. The essentials: (§1)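 SPR at 25 °C, 30 µL/min. Each PrPC form was amine-coupled at 2 µg/mL onto a CM5 dextran chip via NHS/EDC, with ethanolamine block; flow cell 1 served as control. Ligand at 40 µM, 1 min association, 3 min dissociation, with DMSO calibration. Binding expressed as %RU_max, normalised for immobilised RU and molecular weights.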

For test [2] the target is unchanged. Kind of test: Binding affinity to human PrPC at 40 uM. In a few lines: as §1
For test [3], the target named is Major prion protein (Mus musculus) (UniProt P04925). Kind of test: Binding affinity to mouse PrPC at 40 uM. In a few lines:
as §1

Each structure is given as a SMILES string.

Chain of Major prion protein (Mus musculus) (P04925 whole entry): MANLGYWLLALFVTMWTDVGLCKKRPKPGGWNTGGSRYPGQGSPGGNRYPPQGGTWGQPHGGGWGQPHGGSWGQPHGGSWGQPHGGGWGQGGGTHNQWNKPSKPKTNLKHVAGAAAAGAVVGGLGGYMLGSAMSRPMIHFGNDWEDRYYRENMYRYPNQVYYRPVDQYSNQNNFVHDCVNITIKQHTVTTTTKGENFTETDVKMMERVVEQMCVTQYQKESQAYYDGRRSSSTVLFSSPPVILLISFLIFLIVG

Regarding `COC(=O)c1ccc(-c2c(C#N)c(N)nc(Sc3ccc(NC(C)=O)cc3)c2C#N)cc1`, the RUmax in test [1] was 6.4%; in test [2], 9.4%; in test [3], 13.3%.
Taken in the same sequence, the figures for `COC(=O)c1ccc(Sc2nc(N)c(C#N)c(-c3ccc(O)cc3)c2C#N)cc1` were 0%, 0% and 0%.
Taken in the same sequence, the figures for `N#Cc1c(N)nc(Sc2ccc(O)cc2)c(C#N)c1-c1ccc(O)c(F)c1` were 28%, 44.2% and 53.8%.
On the same counts, the results for `COC(=O)c1ccc(-c2c(C#N)c(N)nc(Sc3cccc(Cl)c3)c2C#N)cc1` are 0%, 0% and 0%.
Take `COC(=O)c1ccc(-c2c(C#N)c(N)nc(Sc3ccc(O)cc3)c2C#N)cc1`: the RUmax in test [1], in test [2] and in test [3] was 0% in each case.
As to `CS(=O)(=O)c1ccc(-c2c(C#N)c(N)nc(Sc3ccc(O)cc3)c2C#N)cc1`, the RUmax in test [1], in test [2] and in test [3] was 0% in each case.
`N#Cc1c(N)nc(Sc2ccccc2F)c(C#N)c1-c1cccc(O)c1`: the RUmax was found to be 9.2% in test [1], 17.2% in test [2] and 18.8% in test [3].
Taken in the same sequence, the figures for `N#Cc1c(N)nc(Sc2ccc(Cl)cc2)c(C#N)c1-c1ccccc1` were 11.4%, 0% and 0%.
For `N#Cc1c(N)nc(Sc2ccc(O)cc2)c(C#N)c1-c1cccc(O)c1`, the RUmax came to 23.1% in test [1], 34% in test [2] and 43.1% in test [3].
Taken in the same sequence, the figures for `N#Cc1c(N)nc(Sc2cccc(Cl)c2)c(C#N)c1-c1ccccc1` were 0%, 0% and 0%.
On the same counts, the results for `COC(=O)c1ccc(-c2c(C#N)c(N)nc(Sc3cccc(C(=O)OC)c3)c2C#N)cc1` are 0%, 0% and 0%.
On the same counts, the results for `COC(=O)c1ccc(-c2c(C#N)c(N)nc(Sc3ccc(C(=O)O)cc3)c2C#N)cc1` are 0%, 5.9% and 8.5%.
Turning to `CC(=O)Nc1ccc(Sc2nc(N)c(C#N)c(-c3cc(F)cc(F)c3)c2C#N)cc1`, the RUmax in test [1], in test [2] and in test [3] was 0% each time.
Consider `N#Cc1c(N)nc(Sc2ccccc2)c(C#N)c1-c1ccccc1`, for which the RUmax in test [1], in test [2] and in test [3] was 0% each time.
On to `COc1cccc(-c2c(C#N)c(N)nc(Sc3cccc(Cl)c3)c2C#N)c1`, for which the RUmax in test [1] came to 6.7%; in test [2], 8.6%; in test [3] it was 0%.
On the same counts, the results for `COC(=O)c1ccc(Sc2nc(N)c(C#N)c(-c3ccc(C(=O)OC)cc3)c2C#N)cc1` are 0%, 0% and 0%.
Taken in the same sequence, the figures for `COc1ccc(-c2c(C#N)c(N)nc(Sc3cccc(Cl)c3)c2C#N)cc1` were 0%, 0% and 0%.
On the same counts, the results for `N#Cc1c(N)nc(Sc2cccc(Cl)c2)c(C#N)c1-c1ccc(Cl)cc1` are 56.5%, 119% and 52.3%.
In the case of `COC(=O)c1cccc(Sc2nc(N)c(C#N)c(-c3ccccc3)c2C#N)c1`, the RUmax in test [1] was found to be 26.8%; in test [2], 125%; in test [3] it was 33.2%.
Taken in the same sequence, the figures for `COc1ccc(-c2c(C#N)c(N)nc(Sc3ccccc3)c2C#N)cc1` were 0%, 0% and 0%.
On the same counts, the results for `CC(=O)c1ccc(-c2c(C#N)c(N)nc(Sc3ccc(O)cc3)c2C#N)cc1` are 0%, 0% and 0%.
On the same counts, the results for `N#Cc1c(N)nc(Sc2cccc(O)c2)c(C#N)c1-c1ccccc1` are 37.6%, 70.3% and 60.6%.
With `COc1cccc(-c2c(C#N)c(N)nc(Sc3ccccc3)c2C#N)c1`, the RUmax in test [1], in test [2] and in test [3] was 0% in each case.
Consider `COC(=O)c1ccc(Sc2nc(N)c(C#N)c(-c3ccccc3)c2C#N)cc1`, for which the RUmax in test [1], in test [2] and in test [3] was 0% throughout.
As for `CC(=O)Nc1ccc(Sc2nc(N)c(C#N)c(-c3c(F)cccc3F)c2C#N)cc1`, the RUmax was determined as 20% in test [1], 37.3% in test [2] and 40.1% in test [3].
On the same counts, the results for `N#Cc1c(N)nc(Sc2ccc(O)cc2)c(C#N)c1-c1ccc(O)c(Cl)c1` are 33.4%, 53.4% and 64.6%.

(Values after ChEMBL document CHEMBL1147735, “Library design, synthesis, and screening: pyridine dicarbonitriles as potential prion disease therapeutics” (J Med Chem, 2006).)
